SENP6 inh – inhibitors of human SENP6 protease; Q9GZR1; Recombinant SENP6 catalytic domain, aminoluciferin luminescence; inhibition, % at 10 µM; 330,000 compounds, 1.8% hits;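 active = inhibition above about 50% at the single tested dose, limit read from the data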;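 also: plate controls were DMSO wells with enzyme for no effect and DMSO wells lacking enzyme for full effect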
SENP1 inh – SENP1 (human) catalytic domain inhibition. 360,000 compounds, 0.21% hits. inhibition, % at 10 µM. recombinant SENP1 catalytic domain, CyPet-SUMO1-YPet FRET cleavage;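 active = inhibition at least 30% at 10 µM, raw YFP signal under a set limit, fluorescence ratio 0.5 to 1.5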;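 also: 0% = enzyme with DMSO and 100% = no enzyme wells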
Target sequence (Q9P0U3 419-644 limits assumed): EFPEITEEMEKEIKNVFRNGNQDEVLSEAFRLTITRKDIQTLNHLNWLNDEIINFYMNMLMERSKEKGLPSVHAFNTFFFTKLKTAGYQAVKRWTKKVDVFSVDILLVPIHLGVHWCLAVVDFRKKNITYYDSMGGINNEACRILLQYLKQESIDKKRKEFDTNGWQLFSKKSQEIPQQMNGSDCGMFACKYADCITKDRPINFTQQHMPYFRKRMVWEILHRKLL
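Assay system: hSENP1 catalytic domain, recombinant. Amount: SENP1 enzyme, 20 pM final. Schedule: 50 min reaction, RT, dark. Technique: FRET, CFP and YFP emission. Control set: no-enzyme wells low, DMSO-plus-enzyme wells high control.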
SENP8 block-1 – inhibitors of human SENP8 protease | Q96LD8 | inhibition, % at 20 µM | recombinant SENP8, Nedd8 substrate fluorescence | AID 602440 | 360,000 compounds, 0.64% hits; in the data active = inhibition mostly above about 40%, no sharp cut-off; inactive = mostly below about 27%
Target sequence (Q96LD8 whole entry, looked up): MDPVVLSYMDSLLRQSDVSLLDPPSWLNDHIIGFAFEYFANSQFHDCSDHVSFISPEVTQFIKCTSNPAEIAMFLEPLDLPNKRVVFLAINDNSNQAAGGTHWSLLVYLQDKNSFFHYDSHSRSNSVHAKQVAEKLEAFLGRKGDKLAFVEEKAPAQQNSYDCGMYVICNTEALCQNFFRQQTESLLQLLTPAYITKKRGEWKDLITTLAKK
SENP7 inh – inhibitors of human SENP7 protease | recombinant SENP7, Z-RLRGG-aminoluciferin luminescence, 40 min | inhibition, % at 5 µM | 330,000 compounds, 1.5% hits | AID 434973;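 active = inhibition above about 50% at the single test dose, limit read from the data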;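 also: plate controls were DMSO with enzyme for no effect and no enzyme buffer wells for full effect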
SENP8 block-2 – blocks the human protease SENP8. 330,000 compounds, 1.2% hits. purified SENP8, Z-RLRGG-aminoluciferin cleavage, luminescence. Q96LD8. inhibition, % at 10 µM; in the data active = inhibition above about 50%
SENP8 conf-1 – confirmation of human SENP8 protease inhibitors. shares compounds with SENP7 inh. Recombinant SENP8, Z-RLRGG-aminoluciferin luminescence, 60 min. inhibition, % at 12.5 µM. 6,200 compounds, 40% hits. AID 488912;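 active = mean inhibition across replicates above about 50%, limit read from the data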
SENP6 conf – human SENP6 inhibition, confirmed. shares compounds with SENP7 inh. recombinant SENP6, Z-RLRGG-aminoluciferin luminescence. inhibition, % at 12.5 µM. 6,200 compounds, 58% hits
SENP7 confirm – confirmation of human SENP7 protease inhibitors. shares compounds with SENP7 inh. recombinant SENP7, Z-RLRGG-aminoluciferin luminescence, 40 min. inhibition, % at 12.5 µM. 6,200 compounds, 69% hits
Casp3 select – inhibits human caspase-3 in SENP selectivity test. shares compounds with SENP7 inh. AID 488918. 6,200 compounds, 60% hits. purified caspase-3, Z-DEVD-aminoluciferin luminescence, 60 min. inhibition, % at 12.5 µM;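 active = mean inhibition above about 50%, limit read from the data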;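 also: plate controls were enzyme with DMSO for no effect and wells without caspase-3 for full effect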
Target sequence (P42574 28-227 limits assumed): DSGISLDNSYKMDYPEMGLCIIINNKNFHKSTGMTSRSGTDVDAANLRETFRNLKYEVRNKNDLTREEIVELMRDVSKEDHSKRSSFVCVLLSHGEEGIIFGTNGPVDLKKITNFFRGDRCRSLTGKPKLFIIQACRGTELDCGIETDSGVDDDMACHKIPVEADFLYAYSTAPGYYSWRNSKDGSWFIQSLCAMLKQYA
SENP luc ctr – counter-screen for SENP inhibitors: luminescence interference; 6,200 compounds, 39% hits; AID 488919; inhibition, % at 12.5 µM; Pre-incubated SENP8/Z-RLRGG-aminoluciferin, luciferase luminescence interference; shares compounds with SENP7 inh;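 active = mean inhibition above about 50% when retested at one dose, limit read from the data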;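 also: plate controls were DMSO wells with completed reaction for no effect and substrate without enzyme for full effect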
SENP8 conf-2 – confirmation of human SENP8 protease inhibitors. 1,400 compounds, 15% hits. inhibition, % at 25 µM. shares compounds with SENP8 block-1. purified SENP8, Nedd8-AMC/pro-Nedd8 cleavage fluorescence, 30 min. AID 624319; in the data active = inhibition mostly above about 39%, no sharp cut-off; inactive = mostly below about 34%
Active calls of the source: *; . = not tested or not shown. A selection: hits, their analogues and other compounds. The true share with any hit is near 2.5%.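 The calls were made as follows, unless noted: active = mean inhibition above about 50% in the one-dose retest (limit read from the data); inactive = the rest.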

SMILES | SENP6 inh | SENP1 inh | SENP8 block-1 | SENP7 inh | SENP8 block-2 | SENP8 conf-1 | SENP6 conf | SENP7 confirm | Casp3 select | SENP luc ctr | SENP8 conf-2
NC(=S)NNc1cccc2cccnc12 | 91* | 4 | 51* | 38 | 49 | -3 | 12 | -5 | 8 | 4 | 66*
COCCCN1C(=O)C(CC(=O)NC(c2ccccc2)c2ccccc2)CC(C(=O)N(C(C)C)C(C)C)=C1C (centres undefined) | . | -1 | 27 | . | . | . | . | . | . | . | .
O=C1OC(Nc2cc(Br)cc3cccnc23)c2ccccc21 (centres undefined) | 94* | 0 | 41* | 92* | -4 | 16 | 63* | 51* | 16 | 13 | -14
Cn1nc(C2CC2)cc1NC(=O)C1(C)CCN1C(=O)Cc1ccc(-c2ccccc2)cc1 (centres undefined) | . | 2 | 10 | . | . | . | . | . | . | . | .
O=S(=O)(c1ccccc1)N1CCN(C2CCCCCCC2)CC1 | 4 | 0 | 41* | -6 | 10 | . | . | . | . | . | 22
CC(=O)OCCCNc1cc(SCc2ccco2)c2nonc2c1[N+](=O)[O-] | 63* | -11 | 50* | 34 | 60* | 10 | 12 | -5 | 5 | -9 | 17
O=C1NC[C@H](CCCCN2CCN(CC3CCCCC3)C(=O)C2=O)N(CC2CCCCC2)C1=O | . | 0 | 4 | . | . | . | . | . | . | . | .
O=C(Nc1cccc(F)c1)Nc1ccc(Cl)cn1 | 25 | 0 | 1 | 24 | -6 | . | . | . | . | . | .
CCOc1ccc(/C=N/NC(=O)c2ccncc2)cc1OC | . | 2 | -6 | . | . | . | . | . | . | . | .
COc1ccc(-c2noc(COC(=O)c3ccco3)n2)cc1OC | 17 | 1 | 9 | -7 | -1 | . | . | . | . | . | .
O=c1[nH]c2nc(Br)[nH]c(=O)c2[nH]1 | . | -6 | -15 | . | . | . | . | . | . | . | .
O=C1Cc2ccccc2C(=O)N1OCc1ccc(Cl)cc1 | 71* | -5 | 92* | 52* | 28 | 12 | 28 | 17 | 15 | 4 | 64*
N#CC1=C2SCN(Cc3ccccc3)CN2C(=O)CC1c1cccs1 (centres undefined) | 74* | -10 | 69* | 40 | 71* | -26 | 5 | -3 | -5 | -4 | 9
O=C(COC(=O)Cn1cnc2ccccc21)Nc1cc(S(=O)(=O)N2CCOCC2)ccc1Cl | 2 | 1 | 9 | -4 | -4 | . | . | . | . | . | .
CCN(CC(=O)NC(C)(C)C)Cc1nc2c(Br)cc(Br)cc2c(=O)[nH]1 | 2 | -10 | 41* | -4 | -10 | . | . | . | . | . | 25
Cc1oncc1C(=O)N1CCCC(CO)(Cc2ccc(F)cc2F)C1 (centres undefined) | -9 | -2 | 23 | 8 | -1 | . | . | . | . | . | .
CCOc1ccc(NC(=O)C2CCCN(S(=O)(=O)c3c(C)noc3C)C2)cc1 (centres undefined) | 7 | 1 | 17 | 10 | 2 | . | . | . | . | . | .
Cc1ccc(/C=N/NC(=O)c2cc(C)oc2C)cc1 | 84* | 3 | 41* | 86* | 74* | 25 | 74* | 95* | 90* | 82* | -2
COc1cc(NC(C)CCCN)c2ncccc2c1 (centres undefined) | 64* | -2 | 47* | 84* | 49 | 44 | 69* | 30 | 97* | 1 | 81*
COc1ccc2nc3ccccc3nc2c1N | 87* | 5 | 78* | 22 | 53* | -3 | 37 | 75* | 73* | 47 | 14
COc1ccccc1C(CNC(=O)c1ccc(C)c(S(=O)(=O)N2CCCCC2)c1)N1CCCC1 (centres undefined) | -8 | -2 | 1 | 8 | -2 | . | . | . | . | . | .
Cc1c(Cl)cccc1N=Cc1ccc([N+](=O)[O-])s1 | 51* | 2 | 68* | 35 | 55* | 8 | 17 | 12 | 0 | -1 | 21
O=C(Cc1ccccc1)c1nc2ccccc2s1 | 69* | -3 | 48* | 39 | 54* | 0 | 64* | 87* | 62* | 43 | 67*
O=C1C2=C(c3ccccc31)[N+](=O)[C@@H]1CCCC[C@@H]1N2[O-] | 81* | 3 | 74* | 57* | 49 | 14 | 56* | 25 | 15 | 5 | 74*
CN(C)c1cc(N/N=C\c2ccccc2)nc(N(C)C)n1 | 76* | 1 | 51* | 71* | 34 | 61* | 76* | 36 | -3 | 1 | 69*
SMILES | SENP6 inh | SENP1 inh | SENP8 block-1 | SENP7 inh | SENP8 block-2 | SENP8 conf-1 | SENP6 conf | SENP7 confirm | Casp3 select | SENP luc ctr | SENP8 conf-2
O=C(Cc1nc2ccccc2[nH]1)c1ccc(Br)cc1 | 6 | -26 | -41 | -12 | -16 | . | . | . | . | . | .
O=C(NNc1cc(N2CCCC2)nc(N2CCCC2)n1)c1ccc([N+](=O)[O-])cc1 | 91* | -14 | 77* | 92* | 75* | 18 | 61* | 22 | -1 | -2 | 75*
CCOC(=O)c1ccc(NC(=O)CN2CCN(C(=O)C3CCCO3)CC2)cc1 (centres undefined) | -3 | 2 | -2 | 6 | 2 | . | . | . | . | . | .
C/C(=N\N=C(/N)c1nonc1N)c1ccc2c(c1)OCO2 | 84* | 5 | 43* | 92* | 82* | 88* | 88* | 100* | 91* | 28 | 15
O=C1c2ccccc2-c2nc3ccccc3nc21 | 51* | 6 | 47* | 38 | 17 | 37 | 53* | 49 | 64* | 16 | 89*
COCCN(C(=O)C1CCCO1)c1c(N)n(CC(C)C)c(=O)[nH]c1=O (centres undefined) | -2 | 0 | -1 | 5 | -14 | . | . | . | . | . | .
O=C(CCc1ccccc1)c1c(O)cc(O)cc1O | 63* | 2 | 48* | -7 | 52* | 65* | 60* | 77* | 19 | 67* | 28
NC(=O)c1nsc(C(=O)N(CCc2ccccc2)C(C(=O)NC2CCCC2)c2ccco2)c1N (centres undefined) | -5 | -22 | -271 | 4 | -11 | . | . | . | . | . | .
Cc1ccccc1N1C(=O)Cc2ccccc2C1=O | 67* | -2 | 88* | 37 | 27 | 17 | 57* | 33 | 24 | -4 | 37
Cc1cc(NC(=O)CSc2nnc(C3COc4ccccc4O3)n2C)no1 (centres undefined) | 7 | 0 | 11 | 1 | -5 | . | . | . | . | . | .
